Experimental findings from ChEMBL document CHEMBL3758148, “4-Phenylpyridin-2-one Derivatives: A Novel Class of Positive Allosteric Modulator of the M1 Muscarinic Acetylcholine Receptor” (J Med Chem, 2016) are described below.

For assay [1], the target named is T1, Muscarinic acetylcholine receptor M1 (Homo sapiens) (UniProt P11229).
T1 sequence (whole entry): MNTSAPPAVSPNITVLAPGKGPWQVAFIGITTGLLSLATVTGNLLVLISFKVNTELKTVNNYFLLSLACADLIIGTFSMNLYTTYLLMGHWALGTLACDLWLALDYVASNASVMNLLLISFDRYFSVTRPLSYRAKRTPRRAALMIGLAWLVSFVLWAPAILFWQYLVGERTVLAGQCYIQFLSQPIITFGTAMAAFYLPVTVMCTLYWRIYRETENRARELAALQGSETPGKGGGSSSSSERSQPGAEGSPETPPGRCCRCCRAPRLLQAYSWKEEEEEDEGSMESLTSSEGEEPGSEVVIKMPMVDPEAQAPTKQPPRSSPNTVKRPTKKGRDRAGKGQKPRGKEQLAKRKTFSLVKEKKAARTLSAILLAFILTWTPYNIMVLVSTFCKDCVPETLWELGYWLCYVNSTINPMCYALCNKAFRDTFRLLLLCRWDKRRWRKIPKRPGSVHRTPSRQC
The assay can be described thus: Displacement of [3H]NMS from human muscarinic M1 receptor expressed in CHO Flp-In cells after 1 hr by microbeta liquid scintillation counting-based radioligand binding assay. The class given is cell-based. The method, boiled down:
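Intact adherent Flp-In CHO cells expressing hM1 (10⁴ cells/well), incubated with 0.2 nM [3H]NMS, varying ACh and modulator in HEPES-buffered saline pH 7.4 for 1 h at 37 °C. Washed with ice-cold 0.9% NaCl, then scintillation counted. Fitted to an allosteric ternary complex model with [3H]NMS KA 0.2 nM. Mean ± SEM, ≥3 experiments in duplicate.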

Assay [2] deals with T1, Muscarinic acetylcholine receptor M1 (Homo sapiens). Kind of assay: Positive allosteric modulation of human muscarinic M1 receptor expressed in CHO Flp-In cells assessed as functional cooperativity with acetylcholine measured as IP1 accumulation after 1 hr by HTRF method. It is filed as cell-based. Summed up: (§1)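 Suspended Flp-In CHO cells stably expressing hM1, stimulated at 10⁶ cells/ml in HEPES buffer with 50 mM LiCl, pH 7.4, using increasing ACh with or without increasing modulator, 1 h at 37 °C, 5% CO2. IP1 read by HTRF (665/590 nm ratio). Curves fitted globally to the operational model of allosterism, with KB fixed from binding. Mean ± SEM, ≥3 experiments in duplicate.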
(Time-resolved FRET reads energy transfer from a long-lived donor to a nearby acceptor.)

Assay [3] has the same target. The assay can be described thus: Allosteric agonist activity at human muscarinic M1 receptor expressed in CHO Flp-In cells assessed as intrinsic activity measured as IP1 accumulation after 1 hr by HTRF method. The class given is functional, cell-based. The method, boiled down: as §1
Assay [4] has the same target. Kind of assay: Positive allosteric modulation of human muscarinic M1 receptor expressed in CHO Flp-In cells assessed as functional cooperativity with acetylcholine measured as IP1 accumulation upto 30 uM after 1 hr by HTRF method. The class given is cell-based. The method, boiled down:
as §1

The source made the active and inactive calls. The calls are words filed in the database; no cut-off is given here.

The term pKb denotes the Kb on a negative log10 scale, so that one unit is a factor of ten. Low values mean a high Kb, high ones a low Kb. In the case of `COc1ccc(COc2ccccc2-c2ccn([C@H]3CCCC[C@@H]3O)c(=O)c2)cc1` (racemic), in assay [1], the Kb amounted to 52 µM and the negative logarithm of the Kb (pKb) stood at 4.28. Besides, the log(activity) in assay [2] amounted to 0.8. In assay [3], the Intrinsic activity was 0.08 and the log(IA) is -1.1.
In the same order, the values of `COc1cccc(COc2ccccc2-c2ccn([C@H]3CCCC[C@@H]3O)c(=O)c2)c1` (racemic) are 65 µM, 4.19, 0.84, 1.45 and 0.16.
In assay [1], `COc1ccccc1COc1ccccc1-c1ccn([C@H]2CCCC[C@@H]2O)c(=O)c1` (racemic) came in with a Kb of 30 µM and a pKb of 4.53. Also, the result in assay [4] was inactive.
In the same order, the values of `N#Cc1ccccc1COc1ccccc1-c1ccn([C@H]2CCCC[C@@H]2O)c(=O)c1` (racemic) are 42 µM, 4.38 and “inactive”.
`Nc1ccccc1-c1ccn([C@H]2CCCC[C@@H]2O)c(=O)c1` (racemic) returned a negative logarithm of the Kb (pKb) in assay [1] of 3.86. For the same molecule, the result in assay [4] was inactive.
The molecule `O=C(O)c1ccc(COc2ccccc2-c2ccn([C@H]3CCCC[C@@H]3O)c(=O)c2)cc1` (racemic) returned a pKb in assay [1] of 3.88. The log(activity) in assay [2] came out at 0.92. The log(IA) in assay [3] is -1.24.
Turning to `O=c1cc(-c2ccccc2NCc2ccc(-c3ccccc3)cc2)ccn1[C@H]1CCCC[C@@H]1O` (racemic), in assay [1], the Kb is 69 µM and the pKb was 4.16. Also, the result in assay [4] was inactive.
As to `O=c1cc(-c2ccccc2NCc2ccc(-c3ccncc3)cc2)ccn1[C@H]1CCCC[C@@H]1O` (racemic), in assay [1], the Kb came to 9.3 µM and the pKb was determined as 5.03. In assay [4], the result was inactive.
Take `O=c1cc(-c2ccccc2NCc2ccc(-c3cncnc3)cc2)ccn1[C@H]1CCCC[C@@H]1O` (racemic): in assay [1], the pKb was found to be 3.86. The log(activity) in assay [2] is 0.68. Further, in assay [3], the Intrinsic activity was determined as 1.1 and the log(IA) was 0.04.
In assay [1], `O=c1cc(-c2ccccc2NCc2ccc(Br)cc2)ccn1[C@H]1CCCC[C@@H]1O` (racemic) came in with a Kb of 45 µM and a negative logarithm of the Kb (pKb) of 4.35. Moreover, the outcome in assay [4] was inactive.
For `O=c1cc(-c2ccccc2O)ccn1[C@H]1CCCC[C@@H]1O` (racemic), in assay [1], the Kb was determined as 79 µM and the pKb came to 4.1. For the same molecule, the outcome in assay [4] was inactive.
In assay [1], `O=c1cc(-c2ccccc2OCc2ccc(-c3ccccc3)cc2)ccn1[C@H]1CCCC[C@@H]1O` (racemic) returned a Kb of 10 µM and a negative-log Kb (pKb) of 4.99. The log(activity) in assay [2] amounted to 1.09. For the same molecule, in assay [3], the Intrinsic activity amounted to 1.38 and the log(IA) stood at 0.14.
In assay [1], `O=c1cc(-c2ccccc2OCc2ccc(-c3cnn(CC4CCCCC4)c3)cc2)ccn1[C@H]1CCCC[C@@H]1O` (racemic) returned a Kb of 30 µM and a negative-log Kb (pKb) of 4.52. Besides, the outcome in assay [4] was inactive.
Taken in the same sequence, the figures for `O=c1cc(-c2ccccc2OCc2ccc(-c3cnn(Cc4ccccc4)c3)cc2)ccn1[C@H]1CCCC[C@@H]1O` (racemic) were 21 µM, 4.68 and “inactive”.
In the same order, the values of `O=c1cc(-c2ccccc2OCc2ccc(Br)cc2)ccn1[C@H]1CCCC[C@@H]1O` (racemic) are 58 µM, 4.24 and “inactive”.
In the same order, the values of `O=c1cc(-c2ccccc2OCc2ccc(Br)cc2F)ccn1[C@H]1CCCC[C@@H]1O` (racemic) are 18 µM, 4.75 and “inactive”.
In assay [1], `O=c1cc(-c2ccccc2OCc2ccc(F)cc2)ccn1[C@H]1CCCC[C@@H]1O` (racemic) gave a Kb of 60 µM and a negative-log Kb (pKb) of 4.22. Moreover, the log(activity) in assay [2] turned out to be 1.15. In addition, in assay [3], the Intrinsic activity is 1 and the log(IA) was 0.
In assay [1], `O=c1cc(-c2ccccc2OCc2ccc(Oc3ccccc3)cc2)ccn1[C@H]1CCCC[C@@H]1O` (racemic) came in with a Kb of 19 µM and a pKb of 4.71. For the same molecule, the outcome in assay [4] was inactive.
As for `O=c1cc(-c2ccccc2OCc2cccc(C(F)(F)F)c2)ccn1[C@H]1CCCC[C@@H]1O` (racemic), in assay [1], the Kb was determined as 30 µM and the pKb worked out at 4.53. For the same molecule, the log(activity) in assay [2] came to 0. In addition, in assay [3], the Intrinsic activity is 1.02 and the log(IA) was 0.01.
Regarding `O=c1cc(-c2ccccc2OCc2cccc(F)c2)ccn1[C@H]1CCCC[C@@H]1O` (racemic), in assay [1], the Kb was 41 µM and the negative logarithm of the Kb (pKb) is 4.38. Also, the log(activity) in assay [2] amounted to 0.85. For the same molecule, in assay [3], the Intrinsic activity was determined as 0.78 and the log(IA) is -0.11.
In assay [1], `O=c1cc(-c2ccccc2OCc2ccccc2)ccn1[C@H]1CCCC[C@@H]1O` (racemic) displayed a Kb of 28 µM and a pKb of 4.55. Moreover, the log(activity) in assay [2] is 0.94. In addition, in assay [3], the Intrinsic activity came to 0.58 and the log(IA) is -0.24.
Consider `O=c1cc(-c2ccccc2OCc2ccccc2C(F)(F)F)ccn1[C@H]1CCCC[C@@H]1O` (racemic), for which, in assay [1], the Kb is 33 µM and the negative-log Kb (pKb) came to 4.48. In addition, in assay [4], the result was inactive.
In assay [1], `O=c1cc(-c2ccccc2OCc2ccccc2F)ccn1[C@H]1CCCC[C@@H]1O` (racemic) registered a Kb of 30 µM and a pKb of 4.52. Further, the log(activity) in assay [2] was 0.62. In assay [3], the Intrinsic activity is 0.44 and the log(IA) was -0.36.
